Measured values published in ChEMBL document CHEMBL2034828, “Synthesis of β(1,3) oligoglucans exhibiting a Dectin-1 binding affinity and their biological evaluation” (Bioorg Med Chem, 2012).
Blank lines part the entries; values can stand above or below the compound they belong to. The source made the active and inactive calls. No cut-off for these calls is given here.

How the values were obtained:
[1] = molecular target: T1, C-type lectin domain family 7 member A (Mus musculus) (UniProt Q6QLQ4); assay: Inhibition of mouse N-terminal hexahistidine-tagged C-type lectin domain of Dectin-1 expressed in Escherichia coli BL21 (DE3) binding to solid-supported schizophyllan pretreated for 30 mins prior SPG addition measured after 1 hr by competitive ELISA relative to SPG
T1 sequence (whole entry): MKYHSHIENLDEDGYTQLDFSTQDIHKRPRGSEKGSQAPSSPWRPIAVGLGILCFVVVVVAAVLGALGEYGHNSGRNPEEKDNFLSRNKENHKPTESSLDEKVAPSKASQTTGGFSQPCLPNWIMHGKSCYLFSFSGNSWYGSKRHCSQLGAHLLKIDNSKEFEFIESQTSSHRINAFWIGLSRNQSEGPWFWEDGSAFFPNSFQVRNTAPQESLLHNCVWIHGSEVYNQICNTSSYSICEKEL

[2] = molecular target: T2, C-type lectin domain family 7 member A (Homo sapiens) (UniProt Q9BXN2); assay: Agonist activity at Dectin-1 expressed in human 293T cells assessed as LPS-mediated NF-kappaB activation after 6 hrs by dual luciferase reporter gene assay; type: functional, cell-based
T2 sequence (whole entry): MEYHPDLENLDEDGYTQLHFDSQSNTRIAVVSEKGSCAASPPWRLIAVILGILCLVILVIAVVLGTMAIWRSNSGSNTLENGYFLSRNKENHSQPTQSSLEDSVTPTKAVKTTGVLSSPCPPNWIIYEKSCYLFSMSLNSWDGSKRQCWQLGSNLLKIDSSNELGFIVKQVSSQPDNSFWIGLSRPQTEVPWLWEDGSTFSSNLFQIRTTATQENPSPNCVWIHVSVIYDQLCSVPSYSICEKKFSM
Method in brief: (§1)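 293T cells were plated at 1 × 10⁴ cells/well in DMEM with 10% FBS for 20 h at 37 °C, 5% CO₂. They were then lipofected for 18 h. Dectin-1 wells received Dectin-1A, CARD9 and Bcl10 plasmids; TLR4 wells received TLR4 and MD-2 plasmids. Both received NF-κB-RE firefly and TK-Renilla reporters. Cells were stimulated 6 h with oligosaccharides, SPG, or oligosaccharides plus LPS. Read-out was the firefly/Renilla dual-luciferase ratio.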

[3] = molecular target: T1, C-type lectin domain family 7 member A (Mus musculus); assay: Binding affinity to mouse N-terminal hexahistidine-tagged C-type lectin domain of Dectin-1 expressed in Escherichia coli BL21 (DE3) by STD-NMR analysis
Method in brief: (§2)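 Protein was mouse Dectin-1 CTLD (Gly113–Leu244) with an N-terminal His6 tag and thrombin site, expressed in E. coli BL21(DE3)codonplus in LB. Expression was induced 6 h at 37 °C. Inclusion bodies were solubilized in 8 M urea, 50 mM Tris-HCl pH 8.0, 50 mM NaCl. Protein was refolded 16 h at 4 °C by dilution into 200 mM Tris-HCl pH 8.0, 0.4 M L-arginine, 5.0 mM GSH, 0.5 mM GSSG, then purified. Ligand was titrated at 0–25 molar equivalents with ¹H NMR monitoring.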

[4] = molecular target: Toll-like receptor 4 (Homo sapiens) (UniProt O00206); assay: Agonist activity at TLR4 expressed in human 293T cells assessed as LPS-mediated NF-kappaB activation after 6 hrs by dual luciferase reporter gene assay; type: functional, cell-based; method in brief: as §1
[5] = molecular target: T1, C-type lectin domain family 7 member A (Mus musculus); assay: Binding affinity to mouse N-terminal hexahistidine-tagged C-type lectin domain of Dectin-1 expressed in Escherichia coli BL21 (DE3) by measuring saturation transfer difference amplification factor; method in brief: as §2

Chain of Toll-like receptor 4 (Homo sapiens) (O00206 whole entry, the tested form may be a part): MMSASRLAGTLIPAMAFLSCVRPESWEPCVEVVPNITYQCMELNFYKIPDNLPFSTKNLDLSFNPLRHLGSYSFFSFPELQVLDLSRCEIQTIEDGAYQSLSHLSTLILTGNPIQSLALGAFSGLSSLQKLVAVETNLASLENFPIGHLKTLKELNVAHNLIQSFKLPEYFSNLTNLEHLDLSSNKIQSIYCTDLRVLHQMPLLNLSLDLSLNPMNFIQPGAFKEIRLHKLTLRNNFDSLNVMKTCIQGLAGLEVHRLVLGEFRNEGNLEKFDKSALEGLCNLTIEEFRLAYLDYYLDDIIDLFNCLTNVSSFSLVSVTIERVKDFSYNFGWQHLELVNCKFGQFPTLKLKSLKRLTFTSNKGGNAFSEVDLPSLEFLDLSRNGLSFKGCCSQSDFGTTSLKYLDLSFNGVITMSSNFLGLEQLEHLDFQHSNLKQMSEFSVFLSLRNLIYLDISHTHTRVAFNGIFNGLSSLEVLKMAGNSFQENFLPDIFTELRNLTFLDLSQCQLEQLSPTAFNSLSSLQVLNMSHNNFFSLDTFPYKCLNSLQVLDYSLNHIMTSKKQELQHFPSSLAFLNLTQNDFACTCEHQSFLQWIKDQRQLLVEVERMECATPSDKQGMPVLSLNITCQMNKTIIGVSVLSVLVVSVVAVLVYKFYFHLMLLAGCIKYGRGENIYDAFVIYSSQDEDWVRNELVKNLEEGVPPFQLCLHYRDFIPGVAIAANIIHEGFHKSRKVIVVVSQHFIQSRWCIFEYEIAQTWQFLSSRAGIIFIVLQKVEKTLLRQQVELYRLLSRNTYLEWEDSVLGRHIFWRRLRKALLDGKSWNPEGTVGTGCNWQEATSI

fold change (FC) [1]: 10
Activity [2]: Active
Activity [3]: Active
Activity [4]: inactive
Activity [5]: Active
SMILES: NCCCCCCO[C@@H]1O[C@H](CO)[C@@H](O)[C@H](O[C@@H]2O[C@H](CO)[C@@H](O)[C@H](O[C@@H]3O[C@H](CO)[C@@H](O)[C@H](O[C@@H]4O[C@H](CO)[C@@H](O)[C@H](O[C@@H]5O[C@H](CO)[C@@H](O)[C@H](O[C@@H]6O[C@H](CO)[C@@H](O)[C@H](O[C@@H]7O[C@H](CO)[C@@H](O)[C@H](O[C@@H]8O[C@H](CO)[C@@H](O)[C@H](O[C@@H]9O[C@H](CO)[C@@H](O)[C@H](O[C@@H]%10O[C@H](CO)[C@@H](O)[C@H](O[C@@H]%11O[C@H](CO)[C@@H](O)[C@H](O[C@@H]%12O[C@H](CO)[C@@H](O)[C@H](O[C@@H]%13O[C@H](CO)[C@@H](O)[C@H](O[C@@H]%14O[C@H](CO)[C@@H](O)[C@H](O[C@@H]%15O[C@H](CO)[C@@H](O)[C@H](O[C@@H]%16O[C@H](CO)[C@@H](O)[C@H](O)[C@H]%16O)[C@H]%15O)[C@H]%14O)[C@H]%13O)[C@H]%12O)[C@H]%11O)[C@H]%10O)[C@H]9O)[C@H]8O)[C@H]7O)[C@H]6O)[C@H]5O)[C@H]4O)[C@H]3O)[C@H]2O)[C@H]1O

fold change (FC) [1]: 10
Activity [2]: Active
SMILES: NCCCCCCO[C@@H]1O[C@H](CO)[C@@H](O)[C@H](O[C@@H]2O[C@H](CO)[C@@H](O)[C@H](O[C@@H]3O[C@H](CO)[C@@H](O)[C@H](O[C@@H]4O[C@H](CO)[C@@H](O)[C@H](O[C@@H]5O[C@H](CO)[C@@H](O)[C@H](O[C@@H]6O[C@H](CO)[C@@H](O)[C@H](O[C@@H]7O[C@H](CO)[C@@H](O)[C@H](O[C@@H]8O[C@H](CO)[C@@H](O)[C@H](O[C@@H]9O[C@H](CO)[C@@H](O)[C@H](O[C@@H]%10O[C@H](CO)[C@@H](O)[C@H](O[C@@H]%11O[C@H](CO)[C@@H](O)[C@H](O[C@@H]%12O[C@H](CO)[C@@H](O)[C@H](O[C@@H]%13O[C@H](CO)[C@@H](O)[C@H](O[C@@H]%14O[C@H](CO[C@@H]%15O[C@H](CO)[C@@H](O)[C@H](O)[C@H]%15O)[C@@H](O)[C@H](O[C@@H]%15O[C@H](CO)[C@@H](O)[C@H](O[C@@H]%16O[C@H](CO)[C@@H](O)[C@H](O)[C@H]%16O)[C@H]%15O)[C@H]%14O)[C@H]%13O)[C@H]%12O)[C@H]%11O)[C@H]%10O)[C@H]9O)[C@H]8O)[C@H]7O)[C@H]6O)[C@H]5O)[C@H]4O)[C@H]3O)[C@H]2O)[C@H]1O

Activity [1]: inactive
Activity [2]: inactive
SMILES: NCCCCCCO[C@@H]1O[C@H](CO)[C@@H](O)[C@H](O[C@@H]2O[C@H](CO)[C@@H](O)[C@H](O[C@@H]3O[C@H](CO)[C@@H](O)[C@H](O[C@@H]4O[C@H](CO)[C@@H](O)[C@H](O[C@@H]5O[C@H](CO)[C@@H](O)[C@H](O[C@@H]6O[C@H](CO)[C@@H](O)[C@H](O[C@@H]7O[C@H](CO)[C@@H](O)[C@H](O[C@@H]8O[C@H](CO)[C@@H](O)[C@H](O[C@@H]9O[C@H](CO)[C@@H](O)[C@H](O[C@@H]%10O[C@H](CO[C@@H]%11O[C@H](CO)[C@@H](O)[C@H](O)[C@H]%11O)[C@@H](O)[C@H](O[C@@H]%11O[C@H](CO)[C@@H](O)[C@H](O[C@@H]%12O[C@H](CO)[C@@H](O)[C@H](O)[C@H]%12O)[C@H]%11O)[C@H]%10O)[C@H]9O)[C@H]8O)[C@H]7O)[C@H]6O)[C@H]5O)[C@H]4O)[C@H]3O)[C@H]2O)[C@H]1O

Further lines, the compound ahead of its results:

SMILES: NCCCCCCO[C@@H]1O[C@H](CO)[C@@H](O)[C@H](O[C@@H]2O[C@H](CO)[C@@H](O)[C@H](O[C@@H]3O[C@H](CO)[C@@H](O)[C@H](O[C@@H]4O[C@H](CO)[C@@H](O)[C@H](O[C@@H]5O[C@H](CO)[C@@H](O)[C@H](O[C@@H]6O[C@H](CO[C@@H]7O[C@H](CO)[C@@H](O)[C@H](O)[C@H]7O)[C@@H](O)[C@H](O[C@@H]7O[C@H](CO)[C@@H](O)[C@H](O[C@@H]8O[C@H](CO)[C@@H](O)[C@H](O)[C@H]8O)[C@H]7O)[C@H]6O)[C@H]5O)[C@H]4O)[C@H]3O)[C@H]2O)[C@H]1O
Activity [1]: inactive
Activity [2]: inactive

SMILES: NCCCCCCO[C@@H]1O[C@H](CO)[C@@H](O)[C@H](O[C@@H]2O[C@H](CO)[C@@H](O)[C@H](O[C@@H]3O[C@H](CO)[C@@H](O)[C@H](O[C@@H]4O[C@H](CO)[C@@H](O)[C@H](O[C@@H]5O[C@H](CO)[C@@H](O)[C@H](O[C@@H]6O[C@H](CO)[C@@H](O)[C@H](O[C@@H]7O[C@H](CO)[C@@H](O)[C@H](O[C@@H]8O[C@H](CO)[C@@H](O)[C@H](O)[C@H]8O)[C@H]7O)[C@H]6O)[C@H]5O)[C@H]4O)[C@H]3O)[C@H]2O)[C@H]1O
Activity [1]: inactive
Activity [2]: inactive
Activity [4]: inactive

SMILES: NCCCCCCO[C@@H]1O[C@H](CO)[C@@H](O)[C@H](O[C@@H]2O[C@H](CO)[C@@H](O)[C@H](O[C@@H]3O[C@H](CO)[C@@H](O)[C@H](O[C@@H]4O[C@H](CO)[C@@H](O)[C@H](O[C@@H]5O[C@H](CO)[C@@H](O)[C@H](O[C@@H]6O[C@H](CO)[C@@H](O)[C@H](O[C@@H]7O[C@H](CO)[C@@H](O)[C@H](O[C@@H]8O[C@H](CO)[C@@H](O)[C@H](O[C@@H]9O[C@H](CO)[C@@H](O)[C@H](O[C@@H]%10O[C@H](CO)[C@@H](O)[C@H](O[C@@H]%11O[C@H](CO)[C@@H](O)[C@H](O[C@@H]%12O[C@H](CO)[C@@H](O)[C@H](O)[C@H]%12O)[C@H]%11O)[C@H]%10O)[C@H]9O)[C@H]8O)[C@H]7O)[C@H]6O)[C@H]5O)[C@H]4O)[C@H]3O)[C@H]2O)[C@H]1O
Activity [1]: inactive
Activity [2]: inactive
Activity [4]: inactive
